≈ marks a conversion by molar mass, not a printed value.
Tests used:
Hepacivirus hominis [1] = experiment: Inhibition of HCV NS3 protease at 50 ug/ml
Procedure, shortened: (§1)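 Competitive displacement binding assay against HCV NS3-4A protease using the fluorogenic peptide substrate Ac-Asp-Glu-Asp(EDANS)-Glu-Glu-Abu-ψ. Fluorescence intensity was read, and percent inhibition was calculated from it.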

Hepacivirus hominis [2] = experiment: Inhibition of HCV NS3 protease at 100 ug/ml; procedure, shortened: as §1
Hepacivirus hominis [3] = experiment: Inhibition of HCV NS3 protease at 10 ug/ml; procedure, shortened: as §1
[4] = Inhibition of HCV NS3 protease; parameters: species or system Hepacivirus hominis; procedure, shortened: as §1

**Q.** Which results are given for O=C(CCC(=O)N[C@@H](Cc1ccc(O)cc1)C(=O)O)CC(c1ccc(C(F)(F)F)cc1)c1c[nH]c2ccc(Br)cc12 (stereo partly specified)?
**A.** inhibition (Hepacivirus hominis [1]): 54%; inhibition (Hepacivirus hominis [2]): 82.9%; inhibition (Hepacivirus hominis [3]): 19.1%; IC50 [4]: 39.2 µg/mL (≈ 62.1 µM)

**Q.** Which IC50 [4] does the source give for COc1ccc([C@@H](CC(=O)CCC(=O)N[C@@H](Cc2ccccc2)C(=O)O)c2c[nH]c3ccc(OC)cc23)cc1 here?
**A.** The IC50 was 36.5 µg/mL (≈ 69 µM).

**Q.** With COc1ccc2[nH]cc(C(CC(=O)CCC(=O)N[C@@H](Cc3c[nH]c4ccccc34)C(=O)O)c3ccc(C(F)(F)F)cc3)c2c1 (mixture of isomers) as the compound, how does the inhibition (Hepacivirus hominis [1]) read?
**A.** The inhibition was 51.2%.

**Q.** And the inhibition (Hepacivirus hominis [2])?
**A.** The inhibition was 76.9%.

**Q.** What about the IC50 [4] of the same compound?
**A.** The IC50 was 47.9 µg/mL.

**Q.** What does the source list for COc1ccc(C(CC(=O)CCC(=O)N[C@@H](Cc2c[nH]c3ccccc23)C(=O)O)c2c[nH]c3ccc(OC)cc23)cc1 (mixture of isomers)?
**A.** inhibition (Hepacivirus hominis [1]): 54.4%; inhibition (Hepacivirus hominis [2]): 67.4%; IC50 [4]: 44.8 µg/mL

**Q.** Which inhibition (Hepacivirus hominis [1]) does the source give for COc1ccc(C(CC(=O)CCC(=O)N[C@@H](Cc2ccc(O)cc2)C(=O)O)c2c[nH]c3ccc(OC)cc23)cc1 (mixture of isomers) here?
**A.** The inhibition was 69.9%.

**Q.** And the inhibition (Hepacivirus hominis [2])?
**A.** The inhibition was 78.8%.

**Q.** What about the inhibition (Hepacivirus hominis [3]) of the same compound?
**A.** Its inhibition is 29.6%.

**Q.** What about the IC50 [4] of the same compound?
**A.** The IC50 was 27.2 µg/mL.

**Q.** Which inhibition (Hepacivirus hominis [1]) does the source give for COc1ccc(C(CC(=O)CCC(=O)N[C@@H](Cc2ccccc2)C(=O)O)c2c[nH]c3ccc(OC)cc23)cc1 (mixture of isomers) here?
**A.** Its inhibition is 84.4%.

**Q.** What about the inhibition (Hepacivirus hominis [2]) of the same compound?
**A.** Its inhibition is 85.7%.

**Q.** And the inhibition (Hepacivirus hominis [3])?
**A.** The inhibition was 43.7%.

**Q.** What about the IC50 [4] of the same compound?
**A.** The IC50 was 15 µg/mL.

**Q.** What does the source list for COc1ccc2[nH]cc(C(CC(=O)CCC(=O)N[C@@H](Cc3ccccc3)C(=O)O)c3ccc(C(F)(F)F)cc3)c2c1 (mixture of isomers)?
**A.** inhibition (Hepacivirus hominis [1]): 67.2%; inhibition (Hepacivirus hominis [2]): 84.9%; inhibition (Hepacivirus hominis [3]): 48.5%; IC50 [4]: 13 µg/mL

**Q.** For COc1ccc2[nH]cc(C(CC(=O)CCC(=O)N[C@@H](Cc3ccc(O)cc3)C(=O)O)c3ccc(C(F)(F)F)cc3)c2c1 (mixture of isomers), which inhibition (Hepacivirus hominis [1]) is on record?
**A.** The inhibition was 57.1%.

**Q.** And the inhibition (Hepacivirus hominis [2])?
**A.** The inhibition was 84.3%.

**Q.** And the inhibition (Hepacivirus hominis [3])?
**A.** The inhibition was 35.2%.

**Q.** What about the IC50 [4] of the same compound?
**A.** The IC50 was 39 µg/mL.

**Q.** Which inhibition (Hepacivirus hominis [1]) does the source give for COc1ccc(C(CC(=O)CCC(=O)N[C@@H](Cc2c[nH]c3ccccc23)C(=O)O)c2c[nH]c3ccc(Br)cc23)cc1 (mixture of isomers) here?
**A.** The inhibition was 54.8%.

**Q.** What about the inhibition (Hepacivirus hominis [2]) of the same compound?
**A.** The inhibition was 72.6%.

**Q.** And the IC50 [4]?
**A.** The IC50 was 44.1 µg/mL.

**Q.** With COc1ccc2[nH]cc(C(CC(=O)CCC(=O)N[C@@H](Cc3c[nH]cn3)C(=O)O)c3ccc(C(F)(F)F)cc3)c2c1 (mixture of isomers) as the compound, how does the inhibition (Hepacivirus hominis [1]) read?
**A.** The inhibition was 62.5%.

**Q.** And the inhibition (Hepacivirus hominis [2])?
**A.** Its inhibition is 77.6%.

**Q.** And the inhibition (Hepacivirus hominis [3])?
**A.** Its inhibition is 23.5%.

**Q.** And the IC50 [4]?
**A.** Its IC50 is 30.5 µg/mL.

**Q.** Which inhibition (Hepacivirus hominis [1]) does the source give for COc1ccc(C(CC(=O)CCC(=O)N[C@@H](Cc2ccc(O)cc2)C(=O)O)c2c[nH]c3ccc(Br)cc23)cc1 (mixture of isomers) here?
**A.** The inhibition was 41.5%.

**Q.** And the inhibition (Hepacivirus hominis [2])?
**A.** The inhibition was 68.7%.

**Q.** What about the IC50 [4] of the same compound?
**A.** The IC50 was 63.3 µg/mL.

**Q.** For COc1ccc(C(CC(=O)CCC(=O)N[C@@H](Cc2c[nH]cn2)C(=O)O)c2c[nH]c3ccc(OC)cc23)cc1 (mixture of isomers), which inhibition (Hepacivirus hominis [1]) is on record?
**A.** Its inhibition is 59.2%.

**Q.** What about the inhibition (Hepacivirus hominis [2]) of the same compound?
**A.** The inhibition was 75.7%.

**Q.** What about the inhibition (Hepacivirus hominis [3]) of the same compound?
**A.** Its inhibition is 22.4%.

**Q.** And the IC50 [4]?
**A.** Its IC50 is 31 µg/mL.

Source: ChEMBL document CHEMBL1140068, “Computer based design, synthesis and biological evaluation of novel indole derivatives as HCV NS3-4A serine protease inhibitors” (Bioorg Med Chem, 2008)
